Only some compounds are listed: those with a hit (about 2.1% of all), similar ones and a draw of the others.
Hck Nef HTS – human Hck-Nef kinase inhibition; P08631; Recombinant Hck-YEEI plus Nef, Z-Lyte FRET kinase assay; inhibition, % at 20 µM; hit rate 0.68% among 220,000;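 active = Hck-Nef kinase inhibition above about 50%, limit read from the data; inactive = inhibition below that limit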;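 also: 0% = DMSO with Hck plus Nef and 100% = Hck alone without Nef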
RanGTP-Imp inh – inhibitors of RanGTP-importin-beta interaction, primary screen, biochemical, FRET, CFP-Ran, YFP-importin-beta, homogeneous. cell-free CFP-Ran/YFP-importin-beta FRET ratio. inhibition, % (no concentration beside the values). hit rate 1.1% among 300,000. AID 2216;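 active = more than half of the replicate wells show a fall in the fluorescence ratio signal beyond about 16%, limit read from the data, passing the limit was not always enough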;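 also: 0% = DMSO wells and 100% = Ran loaded with GDP instead of GTP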
Runt-CBFb FRET – inhibitors of human RUNX1 Runt domain binding to CBFb. inhibition, % at 20 µM. Q01196+Q13951. AID 1496. hit rate 0.46% among 220,000. Cerulean-Runt/Venus-CBFb FRET ratio 530/480, 1 h;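 active = inhibition over about 50% at 20 µM in the single-dose screen, limit read from the data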;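 also: 0% = DMSO wells and 100% = excess unlabeled CBFb competitor control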
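Measured by: fluorescence energy transfer, 422 nm excitation, 530/480 nm emission; test system: Cerulean-tagged RUNX1 Runt domain (FRET donor) fusion protein; buffer or medium: Tris pH 7.5 buffer with BSA; compound: one dose, 20 µM compound, 1% DMSO; times: two 1 h room-temperature incubations shielded from light; benchmarks: unlabeled CBFb 5 µM, positive control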
DSG3 Ab inh – inhibitors of pemphigus antibody binding to human desmoglein-3; binding (percent of control), % at 10 µM; hit rate 0.48% among 310,000; P32926; DSG3-coupled beads, scFv-anti-DSG3-GFP binding, flow cytometry; active compounds read low; AID 588358;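 active = binding more than 3 SD below its plate's average and above zero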;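 also: hits lower antibody fragment binding to DSG3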
Target sequence (P32926 whole entry, looked up, the tested form may be a part): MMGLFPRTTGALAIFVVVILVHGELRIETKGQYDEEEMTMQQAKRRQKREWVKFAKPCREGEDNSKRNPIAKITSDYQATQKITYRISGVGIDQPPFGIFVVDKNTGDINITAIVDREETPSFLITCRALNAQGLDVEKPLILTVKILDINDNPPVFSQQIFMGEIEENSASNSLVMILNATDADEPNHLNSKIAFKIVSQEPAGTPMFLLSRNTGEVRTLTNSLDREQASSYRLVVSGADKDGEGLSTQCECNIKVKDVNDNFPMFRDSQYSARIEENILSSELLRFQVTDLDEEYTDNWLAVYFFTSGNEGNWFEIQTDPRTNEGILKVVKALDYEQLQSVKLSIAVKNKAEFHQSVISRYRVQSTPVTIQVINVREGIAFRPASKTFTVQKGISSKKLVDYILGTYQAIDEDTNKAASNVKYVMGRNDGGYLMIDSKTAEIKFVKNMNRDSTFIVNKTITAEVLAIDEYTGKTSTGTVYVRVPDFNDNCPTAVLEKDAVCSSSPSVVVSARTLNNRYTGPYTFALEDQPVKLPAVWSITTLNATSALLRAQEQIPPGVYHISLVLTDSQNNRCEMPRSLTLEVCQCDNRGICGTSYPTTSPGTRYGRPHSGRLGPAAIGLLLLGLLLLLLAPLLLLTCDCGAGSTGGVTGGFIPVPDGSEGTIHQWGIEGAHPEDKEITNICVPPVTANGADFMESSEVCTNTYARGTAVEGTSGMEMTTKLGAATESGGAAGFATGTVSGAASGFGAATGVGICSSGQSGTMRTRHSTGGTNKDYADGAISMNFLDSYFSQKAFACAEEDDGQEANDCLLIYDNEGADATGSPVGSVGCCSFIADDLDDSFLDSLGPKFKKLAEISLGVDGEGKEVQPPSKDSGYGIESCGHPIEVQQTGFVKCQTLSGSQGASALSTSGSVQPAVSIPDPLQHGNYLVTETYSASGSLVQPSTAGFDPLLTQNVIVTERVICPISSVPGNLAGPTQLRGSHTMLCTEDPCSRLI
Runt-SMMHC FRET – Runt domain-CBFb-SMMHC interaction inhibition. inhibition, % at 20 µM. AID 1434. Cerulean-Runt/Venus-CBFb-SMMHC FRET ratio 530/480, 1 h. hit rate 0.74% among 220,000;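 active = mean inhibition across duplicate retests at 20 µM reaching about 50%, limit read from the data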;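 also: 0% = DMSO wells and 100% = wells with excess untagged CBFb-SMMHC; inhibitors lower the FRET ratio by blocking Runt binding to CBFb-SMMHC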
pCIP destab – lowers stability of the mouse p/CIP coactivator protein. F442A p/CIP-EGFP cells, EGFP fluorescence, 16 h. Q05BA5. decrease of EGFP signal, % at 10 µM. hit rate 0.01% among 290,000. AID 1984;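 active = EGFP signal decrease of at least 30% at 10 µM or well 3 SD below plate mean, unless failing retest; inactive = the rest, including hits failing retest or dose response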
The depositor's hits bear a star; ? = inconclusive; / = not tested or not shown.

SMILES	Hck Nef HTS	RanGTP-Imp inh	Runt-CBFb FRET	DSG3 Ab inh	Runt-SMMHC FRET	pCIP destab
O=C(CCNC(=O)C1CCN(S(=O)(=O)c2ccc(F)cc2)CC1)NCc1ccncc1	/	0	/	101	/	-14
O=C(NCc1ccc(Cl)cc1)c1ccc(S(=O)(=O)N2CCCCC2)cc1	/	/	/	99	/	/
CC(C)(C)OC(=O)NN1CC(=O)N2[C@@H](Cc3c([nH]c4ccccc34)C2(C)C)C1=O	/	2	/	101	/	-12
Cc1oc(-c2ccccc2F)nc1CS(=O)CC(=O)NCc1ccc(Cl)cc1 (configuration not stated)	/	0	/	-12*	/	1
CCC1=[N+](CC(=O)c2ccc(C)cc2)CCn2c(C)ccc21	2	44*	-4	97	-15	2
COC(=O)c1ccc(NC(=O)CSc2nc(=O)n3cccc(C)c3n2)cc1	/	1	/	96	/	/
CN1CCN(C2=CC3=CC(=C(C#N)C#N)CCC3CC2)CC1 (configuration not stated)	0	/	-27	317	88*	-790
O=c1nccc(SCc2ccc(Cl)cc2Cl)[nH]1	31	1	0	92	2	-9
Cc1ccc(NC(=S)N2CCN(S(C)(=O)=O)CC2)cc1Cl	/	2	/	112	/	-11
COC(=O)c1ccc(C(=O)OC)c(NC(=S)N2CCCC(C)C2)c1 (configuration not stated)	4	54*	17	98	34	2
CCN1CC=C2C(C1)C(c1ccc(Cl)s1)C(C#N)=C(N)C2(C#N)C#N (configuration not stated)	15	50*	36	/	82*	-38
Cc1onc(-c2ccccc2)c1-c1nnc(CN2CCN(S(=O)(=O)c3ccccc3)CC2)o1	/	/	/	106	/	/
O=C(NCCC1CCCCN1S(=O)(=O)c1ccc(F)cc1)C(=O)NCc1cccnc1 (configuration not stated)	/	-2	/	107	/	/
O=C1CC(c2ccc(Cl)cc2)CC(O)=C1C=NCCO (configuration not stated)	/	2	/	98	/	4
O=C(O)CCC(=O)c1cccc2ccccc12	7	0	-1	106	4	3
Cc1ccc(N2C(=O)/C(=C/c3cccnc3)SC2=S)cc1	3	-5	14	88*	1	-3
N#C/C(=C/c1ccc(-c2cc([N+](=O)[O-])ccc2Cl)o1)C(N)=O	33	-9	-55	75*	-42	4
O=C(COc1ccc(C(=S)N2CCOCC2)cc1Cl)Nc1ccccc1Cl	32	6	38	83*	9	4
CC(=O)Nc1ccc(/C=C/c2nc3ccccc3[nH]c2=O)cc1	/	-17	/	/	/	-14
O=C1NC[C@@H](c2ccccc2)OC(=O)[C@@H](Cc2ccc(F)cc2)CC/C=C/C[C@@H]1CC(=O)N(CCO)Cc1ccccc1	/	/	/	105	/	/
Nc1c(-c2ccccc2)c(CN2CCOCC2)nn1-c1ccc(C(=O)O)cc1	-3	32*	-1	100	1	-14
CC(OC(=O)c1cc2c(ccc3ccccc32)oc1=O)c1nc2ccccc2s1 (configuration not stated)	5	49*	39	94	93*	-15
CCCCn1c(N)c(N(CCOC)C(=O)c2ccc(-c3ccc(C(C)=O)cc3)o2)c(=O)[nH]c1=O	/	0	/	105	/	/
CC(C)Sc1nc(-c2ccccc2)cc(=O)[nH]1	1	1	11	108	-21	-9
N#C/C(=C/c1ccc(F)cc1)c1nnc(NC(=O)c2ccccc2)s1	-14	-5	2	98	81*	-13
COc1cc(OC)c(C=NNC(=S)NC23CC4CC(CC(C4)C2)C3)c(OC)c1	/	/	/	95	/	/
CC1=CCC2C(=O)N(c3ccc(C)c(Br)c3)C(=O)C2C1 (configuration not stated)	15	?	3	48*	1	-15

Source: PubChem BioAssay
